Usually pKd stands for −log10 of the Kd, conventionally taken in molar units. The term AUC(0-inf) denotes the area under the concentration-time curve extrapolated to infinity. In general, Tmax refers to the time at which the peak concentration occurs. As a reminder, the pEC50 is the negative decadic logarithm of the EC50, by convention in mol/L. By inhibition in vivo is commonly meant the drop in the measured response relative to a control, in per cent. In general, pIC50 refers to the negative decadic logarithm of the IC50, by convention in mol/L. As usually defined, the Cmax is the peak of the concentration-time curve.

We go through one molecule from ChEMBL document CHEMBL2029242 (J Med Chem, 2012).

pEC50, pIC50, pKd: −log10 of the molar value. Activity calls are given as the source filed them. The calls are words filed in the database; no cut-off is given here.

Series [1] addresses Aurora kinase A (Homo sapiens, UniProt O14965). In words: Inhibition of Aurora A in human HEK293 cells after 1 hr by competition binding assay. The class given is cell-based. The method in brief:
(§1)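 KINOMEscan competition binding. Binding reactions ran at rt for 1 h. Unbound kinase was captured on an immobilized affinity ligand and quantified by qPCR. Each kinase was tested individually.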

The nature of series [2]: AUC (infinity) in Cynomolgus monkey at 10 mg/kg, po. The class given is ADME, organism-based, Macaca fascicularis. The arrangement: dose 10 mg/kg, route oral, time infinity. As to conditions: plasma. The method in brief:
(§2)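 Single-dose PK. Rats: male Sprague−Dawley, jugular-catheterized, 1 mg/kg iv in 3:1 PEG400/water (n = 2) and 10 mg/kg po in Pharmatek #6 (n = 3). Female athymic nude mice: 100 mg/kg po in Pharmatek #6 (n = 3). Beagle dogs and male cynomolgus monkeys (n = 3): crossover, 1 mg/kg iv and 10 mg/kg po in 22% HPβCD, overnight fast. Plasma LC-MS/MS to 24 h; noncompartmental parameters, mean ± SD.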

Series [3] in a line: Tmax in Cynomolgus monkey at 10 mg/kg, po. The class given is ADME, organism-based, Macaca fascicularis. The arrangement: dose 10 mg/kg, route oral. The settings on record: in vivo. A digest of the protocol: (§3)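 Male non-naive cynomolgus monkeys (2.6–3.4 kg) and beagle dogs (10.3–11.9 kg), n = 3 each, were dosed in a crossover design with a ≥7-day washout. Doses were 10 mg/kg by nasogastric gavage and 1 mg/kg as a saphenous iv bolus, both free base in 22% HPβCD. Animals were fasted overnight until about 4 h post dose. Femoral plasma was sampled from predose to 24 h and analyzed by LC-MS/MS. Parameters came from noncompartmental analysis; mean ± SD reported.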

Series [4] concerns the target Serine/threonine-protein kinase B-raf (Homo sapiens, UniProt P15056). The experiment in a line: Inhibition of wild type BRAF in human HEK293 cells after 1 hr by competition binding assay. The class given is cell-based. A digest of the protocol: as §1
Series [5] has as its system COLO 205. The experiment in a line: Antitumor activity against human COLO205 cells xenografted in athymic nude mouse at 100 mg/kg, po bid for 14 days. The class given is functional, organism-based. Set-up: dose 100 mg/kg. A digest of the protocol:
(§4)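 Athymic nude mice carried subcutaneous flank Colo-205 xenografts (1 × 10^6 cells), randomized at 150−200 mm3 (n = 10/group). Oral dosing BID for 14 days in 22% HPβCD against vehicle controls. Caliper volumes W2(L/2) taken three times weekly. Partial regression: volume fell in ≥3 successive measurements to below the starting volume while the tumor stayed palpable.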
For orientation: A xenograft is tissue or cells of one species grown in another, often human tumour cells in immunodeficient mice.

Series [6] concerns DU-145. The experiment in a line: Cytotoxicity against human DU145 cells expressing wild type BRAF after 72 hrs by cell titer blue assay. The class given is functional, cell-based. As to conditions: DU-145, 72 h. A digest of the protocol:
(§5)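 Cells were grown in ATCC-recommended media and kept overnight in 0.5% serum. They were then exposed to compound for 72 h, and Cell Titer Blue was added for 3 h. EC50 came from fluorometric concentration−response curves, run in duplicate and repeated at least once.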
(Alamar Blue is a resazurin reagent that responds to reducing activity.)

Series [7] concerns the target Tyrosine-protein kinase ABL1 (Homo sapiens, UniProt P00519). The experiment in a line: Inhibition of Abl1 in human HEK293 cells after 1 hr by competition binding assay. The class given is cell-based. A digest of the protocol:
as §1

A short description of series [8]: AUC (infinity) in Sprague-Dawley rat at 10 mg/kg, po. The class given is ADME, organism-based. The arrangement: time infinity, dose 10 mg/kg, route oral. As to conditions: plasma. The method in brief:
as §2

Series [9] deals with Mus musculus. The experiment in a line: Inhibition of BRAF V600E mutant-mediated MEK phosphorylation in human COLO205 cells xenografted in athymic nude mouse at 55 mg/kg, po after 10 hrs. The class given is functional. As to conditions: COLO 205, 10 h. The method in brief: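 Mice bearing Colo-205 xenografts got one oral dose in 22% HPβCD; vehicle controls were run. Tumors were collected at time points over 24 h and lysed. pMEK and total MEK in the lysates were measured by immunoblotting and ELISA, and pMEK was normalized to total MEK.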

The test system of series [10] is Liver microsomes. The experiment in a line: Intrinsic clearance in human liver microsomes. The class given is ADME, Microsome. The method in brief: (§6)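 Pooled liver microsomes (0.5 mg/mL) were premixed with 0.1 M phosphate buffer pH 7.4, 6.5 mM MgCl2 and test compound (1 μM final, 0.2% DMSO). NADPH (1 mM) started the reaction at 37 °C, in duplicate. Minus-NADPH and testosterone controls were included. Aliquots were taken at 0, 5, 15, 30 and 60 min and quenched in acetonitrile containing internal standard.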

In series [11] the target is Tyrosine-protein kinase JAK2 (Homo sapiens, UniProt O60674). The experiment in a line: Inhibition of JAK2 in human HEK293 cells after 1 hr by competition binding assay. The class given is cell-based. The method in brief: (§7)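 Unbound kinase was captured on immobilized affinity ligand and quantified by qPCR. Kd came from eleven serial 3-fold dilutions, as the mean of duplicates.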

Series [12] concerns the target Serine/threonine-protein kinase PLK1 (Homo sapiens, UniProt P53350). The experiment in a line: Inhibition of PLK1 in human HEK293 cells after 1 hr by competition binding assay. The class given is cell-based. A digest of the protocol:
as §1

Series [13] addresses Hepatocyte growth factor receptor (Homo sapiens, UniProt P08581). The experiment in a line: Inhibition of cMET in human HEK293 cells after 1 hr by competition binding assay. The class given is cell-based. The method in brief: as §1
Series [14] has as its system Liver. In words: Intrinsic clearance in mouse liver microsomes. The class given is ADME, Microsome. In general terms: Liver microsomes are a subcellular fraction often used to study metabolism.
Series [15] concerns the target Cytochrome P450 2D6 (Homo sapiens, UniProt P10635). The experiment in a line: Inhibition of human CYP2D6. The class given is ADME. A digest of the protocol:
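Pooled human liver microsomes (0.25 mg/mL) with NADPH (1 mM) and five pooled probe substrates (testosterone, diclofenac, dextromethorphan, mephenytoin, phenacetin). Test compound ran at eight concentrations, 0.31−40 μM, 20 min at 37 °C, with pooled control inhibitors in parallel. Isoform-specific metabolites were measured by LC-MS/MS.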

Series [16] relates to COLO 205. The experiment in a line: Antitumor activity against human COLO205 cells xenografted in athymic nude mouse assessed as partial tumor regression at 30 mg/kg, po bid for 14 days. The class given is functional. A digest of the protocol: as §4
Series [17] can be described thus: Cmax in beagle dog at 10 mg/kg, po. The class given is ADME, organism-based, Canis lupus familiaris. The arrangement: dose 10 mg/kg, route oral. As to conditions: in vivo. A digest of the protocol: as §2
The target in series [18] is Phosphatidylinositol 4,5-bisphosphate 3-kinase catalytic subunit alpha isoform (Homo sapiens, UniProt P42336). In words: Inhibition of PIK3-CA in human HEK293 cells after 1 hr by competition binding assay. The class given is cell-based. The method in brief: as §7
Series [19] can be described thus: Half life in Cynomolgus monkey liver microsomes. The class given is ADME, Macaca fascicularis, Microsome. The method in brief: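 Pooled liver microsomes (0.5 mg/mL) in 0.1 M phosphate pH 7.4 with 6.5 mM MgCl2 and compound at 1 μM (0.2% DMSO). NADPH (1 mM) started the reaction at 37 °C, with minus-NADPH and testosterone controls. Aliquots taken at 0, 5, 15, 30 and 60 min were quenched in acetonitrile; duplicates.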

A short description of series [20]: Stability in rat liver microsomes assessed as compound remaining at 1 uM after 60 mins. The class given is ADME, Microsome. The settings on record: read-out: Stability. A digest of the protocol: as §6
A short description of series [21]: Volume of distribution in beagle dog at 1 mg/kg, iv and 10 mg/kg, po. The class given is ADME, organism-based, Canis lupus familiaris. The settings on record: in vivo. The method in brief: as §3
Series [22] concerns A-375. In words: Cytotoxicity against human A375 cells expressing BRAF V600E mutant after 72 hrs by cell titer blue assay. The class given is functional, cell-based. As to conditions: A-375, 72 h. A digest of the protocol:
as §5

Series [23] is described as follows: Terminal half life in Sprague-Dawley rat at 1 mg/kg, iv and 10 mg/kg, po. The class given is ADME, organism-based. The settings on record: in vivo, read-out: beta t1/2 (converted). A digest of the protocol: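 Male Sprague-Dawley rats (250–350 g, jugular-catheterized) received a single dose either iv at 1 mg/kg in 3:1 PEG400/water (n = 2) or po at 10 mg/kg in Pharmatek #6 (n = 3). Plasma was sampled at 5 min (iv only), 15 and 30 min, and 1, 2, 4, 6 and 24 h. Samples were analyzed by LC-MS/MS after acetonitrile precipitation. Parameters came from noncompartmental linear-trapezoidal analysis of individual animals.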

Series [24] can be described thus: Tmax in beagle dog at 10 mg/kg, po. Set-up: dose 10 mg/kg, route oral. The settings on record: in vivo. The class given is ADME, organism-based, Canis lupus familiaris. A digest of the protocol:
as §3

Sequence of Tyrosine-protein kinase ABL1 (P00519 whole entry): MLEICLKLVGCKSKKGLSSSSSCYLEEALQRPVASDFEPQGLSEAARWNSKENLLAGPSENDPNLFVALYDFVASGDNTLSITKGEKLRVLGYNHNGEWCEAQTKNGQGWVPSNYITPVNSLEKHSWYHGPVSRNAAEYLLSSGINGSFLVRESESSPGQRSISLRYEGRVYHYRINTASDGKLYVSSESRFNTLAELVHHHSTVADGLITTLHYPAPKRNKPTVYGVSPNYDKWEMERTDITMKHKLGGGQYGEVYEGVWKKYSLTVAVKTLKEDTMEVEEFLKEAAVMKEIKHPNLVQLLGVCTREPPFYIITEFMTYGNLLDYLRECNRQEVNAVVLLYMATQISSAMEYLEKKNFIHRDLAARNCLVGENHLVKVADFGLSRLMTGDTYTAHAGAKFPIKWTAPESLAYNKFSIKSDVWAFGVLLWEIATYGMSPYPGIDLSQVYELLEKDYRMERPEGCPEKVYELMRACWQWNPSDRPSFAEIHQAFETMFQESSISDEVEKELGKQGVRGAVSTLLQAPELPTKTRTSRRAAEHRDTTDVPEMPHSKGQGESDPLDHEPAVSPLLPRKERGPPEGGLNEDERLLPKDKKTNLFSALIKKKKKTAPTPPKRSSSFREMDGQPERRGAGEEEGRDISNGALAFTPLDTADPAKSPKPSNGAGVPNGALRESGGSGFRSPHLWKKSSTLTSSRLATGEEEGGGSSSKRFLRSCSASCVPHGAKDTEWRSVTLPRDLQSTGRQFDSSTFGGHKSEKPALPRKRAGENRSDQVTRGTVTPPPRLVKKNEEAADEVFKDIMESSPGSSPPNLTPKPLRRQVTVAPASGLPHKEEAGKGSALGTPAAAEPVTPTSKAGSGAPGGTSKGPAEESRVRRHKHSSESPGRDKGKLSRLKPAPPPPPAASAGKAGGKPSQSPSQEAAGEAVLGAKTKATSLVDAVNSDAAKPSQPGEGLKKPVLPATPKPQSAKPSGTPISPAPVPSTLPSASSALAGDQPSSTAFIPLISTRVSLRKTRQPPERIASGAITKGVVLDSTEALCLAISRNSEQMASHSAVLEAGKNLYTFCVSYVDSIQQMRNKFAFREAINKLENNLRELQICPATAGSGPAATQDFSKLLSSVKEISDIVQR
Sequence of Aurora kinase A (O14965 whole entry): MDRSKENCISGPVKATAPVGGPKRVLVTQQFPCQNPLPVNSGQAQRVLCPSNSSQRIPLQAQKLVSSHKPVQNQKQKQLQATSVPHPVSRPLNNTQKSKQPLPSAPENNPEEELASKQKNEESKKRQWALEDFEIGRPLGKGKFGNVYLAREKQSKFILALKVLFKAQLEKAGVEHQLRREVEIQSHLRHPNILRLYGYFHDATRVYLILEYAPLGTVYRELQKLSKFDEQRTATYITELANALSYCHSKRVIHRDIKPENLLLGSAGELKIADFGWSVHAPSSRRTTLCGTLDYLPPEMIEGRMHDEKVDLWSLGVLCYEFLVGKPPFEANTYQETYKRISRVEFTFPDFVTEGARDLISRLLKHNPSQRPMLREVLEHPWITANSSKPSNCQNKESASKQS
Sequence of Serine/threonine-protein kinase PLK1 (P53350 whole entry): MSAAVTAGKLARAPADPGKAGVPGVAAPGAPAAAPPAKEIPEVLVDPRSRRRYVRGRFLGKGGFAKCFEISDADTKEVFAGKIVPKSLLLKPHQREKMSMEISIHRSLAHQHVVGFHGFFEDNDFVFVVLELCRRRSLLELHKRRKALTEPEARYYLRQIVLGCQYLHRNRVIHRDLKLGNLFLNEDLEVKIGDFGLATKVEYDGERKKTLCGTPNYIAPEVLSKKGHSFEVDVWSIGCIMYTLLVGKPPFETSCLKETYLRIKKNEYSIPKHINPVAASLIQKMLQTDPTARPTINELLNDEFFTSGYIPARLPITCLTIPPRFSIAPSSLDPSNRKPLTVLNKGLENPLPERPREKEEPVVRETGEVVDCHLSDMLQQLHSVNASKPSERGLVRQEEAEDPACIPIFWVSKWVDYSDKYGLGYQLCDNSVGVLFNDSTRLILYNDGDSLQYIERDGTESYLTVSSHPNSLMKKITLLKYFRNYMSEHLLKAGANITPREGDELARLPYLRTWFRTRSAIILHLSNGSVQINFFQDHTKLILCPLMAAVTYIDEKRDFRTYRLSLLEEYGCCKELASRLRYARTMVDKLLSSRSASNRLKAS
Sequence of Phosphatidylinositol 4,5-bisphosphate 3-kinase catalytic subunit alpha isoform (P42336 whole entry, canonical isoform): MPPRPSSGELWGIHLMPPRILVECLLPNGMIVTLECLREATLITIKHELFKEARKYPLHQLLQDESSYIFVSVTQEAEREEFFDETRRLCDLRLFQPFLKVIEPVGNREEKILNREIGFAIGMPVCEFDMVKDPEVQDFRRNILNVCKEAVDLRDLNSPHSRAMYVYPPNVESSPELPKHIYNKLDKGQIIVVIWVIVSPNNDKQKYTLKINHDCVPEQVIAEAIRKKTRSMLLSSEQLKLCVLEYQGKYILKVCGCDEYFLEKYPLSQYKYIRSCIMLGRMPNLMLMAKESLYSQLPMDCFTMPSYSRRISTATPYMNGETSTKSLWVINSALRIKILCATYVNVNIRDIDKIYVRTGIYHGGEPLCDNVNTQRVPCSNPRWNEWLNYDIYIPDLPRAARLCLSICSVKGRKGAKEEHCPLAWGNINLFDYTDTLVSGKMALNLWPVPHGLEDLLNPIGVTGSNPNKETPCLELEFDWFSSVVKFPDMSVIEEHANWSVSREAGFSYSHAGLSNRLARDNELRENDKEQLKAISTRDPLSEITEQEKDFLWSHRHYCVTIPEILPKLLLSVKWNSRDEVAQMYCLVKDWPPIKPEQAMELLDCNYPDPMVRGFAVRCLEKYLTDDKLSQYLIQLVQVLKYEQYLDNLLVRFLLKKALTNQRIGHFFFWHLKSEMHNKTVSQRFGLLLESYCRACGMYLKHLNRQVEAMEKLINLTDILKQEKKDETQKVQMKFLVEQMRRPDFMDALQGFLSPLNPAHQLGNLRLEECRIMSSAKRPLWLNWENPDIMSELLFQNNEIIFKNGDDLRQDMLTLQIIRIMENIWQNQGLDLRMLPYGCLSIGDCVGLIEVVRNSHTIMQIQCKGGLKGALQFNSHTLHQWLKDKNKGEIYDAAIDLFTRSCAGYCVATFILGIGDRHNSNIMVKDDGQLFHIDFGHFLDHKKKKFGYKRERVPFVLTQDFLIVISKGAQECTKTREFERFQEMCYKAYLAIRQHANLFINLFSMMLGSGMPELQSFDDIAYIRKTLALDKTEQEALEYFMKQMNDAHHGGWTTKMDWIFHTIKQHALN
Sequence of Cytochrome P450 2D6 (P10635 whole entry, canonical isoform): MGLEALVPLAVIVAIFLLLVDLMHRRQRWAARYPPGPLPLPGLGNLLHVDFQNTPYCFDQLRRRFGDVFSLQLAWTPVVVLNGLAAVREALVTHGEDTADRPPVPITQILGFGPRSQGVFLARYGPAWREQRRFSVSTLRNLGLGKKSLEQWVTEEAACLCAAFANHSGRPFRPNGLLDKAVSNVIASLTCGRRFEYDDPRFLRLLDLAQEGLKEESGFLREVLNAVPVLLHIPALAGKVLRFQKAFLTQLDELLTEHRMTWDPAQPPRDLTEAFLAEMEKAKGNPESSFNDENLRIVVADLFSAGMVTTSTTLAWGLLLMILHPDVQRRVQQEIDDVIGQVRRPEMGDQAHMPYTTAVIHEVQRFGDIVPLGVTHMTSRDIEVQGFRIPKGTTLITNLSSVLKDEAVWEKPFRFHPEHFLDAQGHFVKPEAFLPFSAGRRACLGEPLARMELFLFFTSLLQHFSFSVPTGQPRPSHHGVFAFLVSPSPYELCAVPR
Sequence of Serine/threonine-protein kinase B-raf (P15056 whole entry): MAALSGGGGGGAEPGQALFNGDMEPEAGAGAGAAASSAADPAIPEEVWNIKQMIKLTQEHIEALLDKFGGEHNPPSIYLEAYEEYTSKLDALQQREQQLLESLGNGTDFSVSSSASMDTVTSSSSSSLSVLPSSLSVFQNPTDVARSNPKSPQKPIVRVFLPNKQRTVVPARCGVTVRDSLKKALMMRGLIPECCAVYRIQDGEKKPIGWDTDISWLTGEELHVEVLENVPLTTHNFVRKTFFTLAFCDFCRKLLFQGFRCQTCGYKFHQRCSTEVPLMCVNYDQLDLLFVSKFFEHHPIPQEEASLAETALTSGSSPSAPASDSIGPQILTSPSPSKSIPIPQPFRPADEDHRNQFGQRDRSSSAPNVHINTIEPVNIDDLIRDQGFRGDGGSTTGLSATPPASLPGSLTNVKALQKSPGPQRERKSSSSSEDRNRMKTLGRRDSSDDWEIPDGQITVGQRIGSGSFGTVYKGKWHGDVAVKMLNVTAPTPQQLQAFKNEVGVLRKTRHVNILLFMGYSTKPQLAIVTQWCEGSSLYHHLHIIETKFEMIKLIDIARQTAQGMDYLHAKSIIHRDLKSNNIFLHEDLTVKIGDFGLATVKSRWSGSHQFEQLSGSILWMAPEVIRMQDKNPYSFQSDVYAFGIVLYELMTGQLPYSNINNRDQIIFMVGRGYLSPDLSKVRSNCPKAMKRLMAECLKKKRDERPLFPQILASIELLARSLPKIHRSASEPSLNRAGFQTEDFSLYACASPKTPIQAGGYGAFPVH

For `COc1cc2ncnc(Oc3cccc(NC(=O)Nc4cc(C(C)(C)C(F)(F)F)on4)c3)c2cc1OC` [CEP-32496], the pKd in series [1] is less than 5.00; in series [4], 7.44; in series [7], 8.52; in series [11], 5.33; in series [12], less than 5.00; in [13], 6.29. The molecule also gave a pKd in [18] of less than 5.00. Besides, the results for the AUC(0-inf) in series [2] and in series [8] were 92.2 µM·h and 74.4 µM·h, respectively. For the same molecule, the Tmax worked out at 4 h in series [3] and 2 h in [24]. In addition, the result in series [5] was Active. In series [6], this molecule had a pEC50 of 5.54. In addition, testing at 55 mg/kg in [9] gave an inhibition in vivo of 57%. Moreover, the CLH in series [10] and in [14] was less than 23 µL/min/mg in each case. For the same molecule, the pIC50 is less than 5.00 in [15] and 7.11 in series [22]. Also, the Activity in [16] is on record as 40%. Besides, in series [17], the Cmax is 5.2 µM. The half-life in [19] is greater than 1 h; in series [23], 7.8 h. Besides, the remaining at 1 h, 1 µM in series [20] came to 81%. The Vd in series [21] is 4.5 L/kg.
